Screens as filed in PubChem BioAssay.
TRPC4 inh = blocks the mouse TRPC4 cation channel; AID 2247; 0.39% of 300,000 active; HEK293 TRPC4beta/mu-opioid, DAMGO-evoked Fluo4 calcium flux; hits give low values; Q9QUQ5; B-score at 10 µM;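 active = B-score over 3 SD under the library average, no early fluorescence shift, positive overall ratio signal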
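material = TRPC4beta/mu-opioid receptor HEK293 cell line | probe or stimulus = sequential submaximal and maximal DAMGO stimulation | compound dosing = one concentration per compound | measured by = Fluo4 Ca2+ flux fluorescence | evaluation = integrated fluorescence ratio relative to baseline, converted to per-well B score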
TRPC4 PAM = allosterically enhances the mouse TRPC4 cation channel. 0.42% of 310,000 active. HEK293 TRPC4beta/mu-opioid, DAMGO EC20, Fluo-4 Ca2+ flux; hits give high values. B-score at 10 µM. Q9QUQ5;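 active = B-score of calcium response area above 5 SD of library B-scores, with initial fluorescence ratio within 5 SD of library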
TRPC6 act = activators of mouse TRPC6 channel. 0.13% of 310,000 active. B-score at 10 µM. HEK293-TRPC6 membrane potential dye fluorescence; hits give high values. Q61143;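 active = B-score of the integrated fluorescence ratio above library mean plus 3 SD, and starting fluorescence ratio within library mean plus 5 SD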;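 also: higher score means more depolarization so channel activation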
Target sequence (Q61143 whole entry, looked up): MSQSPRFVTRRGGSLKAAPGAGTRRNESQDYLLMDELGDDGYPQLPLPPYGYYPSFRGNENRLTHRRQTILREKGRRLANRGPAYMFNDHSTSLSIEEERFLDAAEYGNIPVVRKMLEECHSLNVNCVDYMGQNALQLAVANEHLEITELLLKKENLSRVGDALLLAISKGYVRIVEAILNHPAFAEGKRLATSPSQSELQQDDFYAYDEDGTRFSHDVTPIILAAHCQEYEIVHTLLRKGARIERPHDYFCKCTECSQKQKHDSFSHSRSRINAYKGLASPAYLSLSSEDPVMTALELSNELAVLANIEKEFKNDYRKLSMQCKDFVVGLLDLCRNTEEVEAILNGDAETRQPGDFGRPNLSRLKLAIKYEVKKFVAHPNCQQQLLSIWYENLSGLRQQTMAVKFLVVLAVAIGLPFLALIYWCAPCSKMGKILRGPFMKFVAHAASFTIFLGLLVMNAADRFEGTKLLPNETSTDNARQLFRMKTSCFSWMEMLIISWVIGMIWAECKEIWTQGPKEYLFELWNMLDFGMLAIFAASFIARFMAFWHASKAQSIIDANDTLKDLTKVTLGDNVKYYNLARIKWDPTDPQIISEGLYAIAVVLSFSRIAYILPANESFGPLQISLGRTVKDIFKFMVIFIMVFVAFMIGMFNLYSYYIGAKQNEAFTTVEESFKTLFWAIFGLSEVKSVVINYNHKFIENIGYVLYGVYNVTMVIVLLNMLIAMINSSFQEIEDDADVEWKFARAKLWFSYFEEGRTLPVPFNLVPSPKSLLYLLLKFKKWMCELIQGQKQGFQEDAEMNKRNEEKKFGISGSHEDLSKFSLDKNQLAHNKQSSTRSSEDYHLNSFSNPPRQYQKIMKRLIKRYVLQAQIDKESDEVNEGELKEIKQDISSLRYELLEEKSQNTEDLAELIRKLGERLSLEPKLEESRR
TRPC6 inhibitor = mouse TRPC6 channel inhibition. Q61143. HEK293-TRPC6, membrane potential dye, ACh-evoked depolarization; hits give low values. B-score at 10 µM. 1.1% of 310,000 active. AID 2553;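 active = B-score under library mean minus 3 SD, initial fluorescence not abnormally high, positive integrated signal ratio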;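 also: B-score derived from integrated fluorescence ratio over the kinetic read; more negative B-score means stronger inhibition of depolarization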
TRPC4 act = TRPC4 (mouse) channel activation. Q9QUQ5. HEK293 TRPC4beta/mu-opioid, Fluo4 calcium fluorescence; hits give high values. B-score at 10 µM. 0.49% of 310,000 active. AID 2237;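 active = B-score above 5 SD of library B-scores, and initial fluorescence ratio not above library mean plus 5 SD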;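 also: positive B-score marks a calcium rise read as TRPC4 activation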
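System – HEK293 cells stably co-expressing mouse TRPC4beta and mu-opioid receptor · Signal – Fluo4 calcium-sensitive dye fluorescence, kinetic, 1 Hz baseline · Benchmarks – buffer (low) and maximal DAMGO (high) · Read-out – B score of integrated fluorescence ratio per well · Incubation – dye loading 45 min room temperature, 110 s kinetic read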
TRPC4 spec 2 = second check of whether TRPC6 inhibitors also affect mouse TRPC4; AID 2776; HEK293 TRPC4/MOR, membrane potential dye fluorescence; channel activated by saturating DAMGO dose; 42% of 920 active; inhibition, % at 10 µM; shares compounds with TRPC6 inhibitor;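 active = compounds whose fluorescence signal differed from control wells by over 3 SD, either direction, in both duplicate plates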
TRPC4 spec = tests whether TRPC6 inhibitors also affect mouse TRPC4 | 61% of 920 active | AID 2777 | HEK293 TRPC4/mu-opioid, membrane potential fluorescence | activity change, negative = inhibition, % at 10 µM | shares compounds with TRPC6 inhibitor;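 active = rise or fall in signal beyond 3 SD of buffer-only wells in both replicate plates, either sign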;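 also: integrated kinetic ratio of fluorescence range over baseline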
HEK293 MPD ctr 2-1 = parental HEK293 nonspecific activity of TRPC6 inhibitors, second screen; shares compounds with TRPC6 inhibitor; parental HEK293 membrane potential dye fluorescence; maximal acetylcholine challenge after compound addition; signal change vs control, % at 10 µM; 31% of 920 active; AID 2779;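 active = membrane potential signal moving either way by over 3 SD of the maximum-effect control, in both duplicate plates, meaning non-specific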
HEK293 MPD ctr-1 = counter-screen for TRPC6 inhibitors: effect in parental HEK293 cells | 60% of 920 active | parental HEK293 membrane potential dye fluorescence | shares compounds with TRPC6 inhibitor | membrane potential signal change, % at 10 µM | AID 2780;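 active = membrane potential signal shifting up or down by more than 3 SD of buffer-only wells, on both duplicate plates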
HEK293 MPD ctr-2 = checks TRPC6 modulator effects in parental HEK293 cells | membrane potential dye fluorescence | AID 488924 | shares compounds with TRPC6 inhibitor | membrane potential signal change, % at 10 µM | 51% of 2,400 active;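 active = membrane potential signal moves up or down beyond 5 SD from buffer-only wells, on both duplicate plates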
HEK293 MPD ctr 2-2 = parental HEK293 nonspecific activity of TRPC6 modulators, second screen; shares compounds with TRPC6 inhibitor; membrane potential dye fluorescence; after compound, maximal acetylcholine stimulation; inhibition, % at 10 µM; 14% of 2,400 active;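 active = membrane potential signal drops by more than 5 SD from the mean control signal, in both duplicate plates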
TRPC4/MOR mod = mouse TRPC4 off-target activity of TRPC6 modulators; percent change from control (negative = decrease, positive = increase), % at 10 µM; 69% of 2,400 active; HEK293 TRPC4/mu-opioid, membrane potential fluorescence; AID 488927; shares compounds with TRPC6 inhibitor;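 active = membrane potential signal moved up or down beyond 5 SD of buffer control wells, in both duplicate plates, actives on both sides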
TRPC4/MOR inh 2 = second selectivity test of TRPC6 modulators against mouse TRPC4; 55% of 2,400 active; inhibition, % at 10 µM; shares compounds with TRPC6 inhibitor; HEK293 TRPC4/mu-opioid, membrane potential dye fluorescence; stimulated with maximal-effect DAMGO;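 active = drop in membrane potential signal beyond 5 SD of the control wells in both duplicate plates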;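 also: TRPC4 counter screen for TRPC6 hits run under conditions tuned for TRPC6 not TRPC4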
TRPC6 block conf = mouse TRPC6 inhibitor confirmation; 43% of 3,300 active; inhibition, % at 10 µM; HEK293-TRPC6, membrane potential dye, ACh-evoked depolarization; shares compounds with TRPC6 inhibitor;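 active = fluorescence ratio falls more than 5 SD below the full-stimulation control mean, in both duplicate runs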;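 also: integrated fluorescence ratio of peak minus minimum over baseline after agonist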
TRPC6 act confirm = mouse TRPC6 activator confirmation. shares compounds with TRPC6 inhibitor. HEK293-TRPC6 membrane potential dye fluorescence, FDSS. activation, % at 10 µM. 11% of 2,800 active;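 active = ratio signal rise beyond 5 SD above unstimulated control wells' mean, seen in both duplicate runs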
A number is an active result; - = inactive; . = no result shown. Sampled rows, rich in hits. Any-hit rate of the full collection: about 2.3%.

SMILES	TRPC4 inh	TRPC4 PAM	TRPC6 act	TRPC6 inhibitor	TRPC4 act	HEK293 MPD ctr-2	HEK293 MPD ctr 2-2	TRPC4/MOR mod	TRPC4/MOR inh 2	TRPC6 block conf	TRPC6 act confirm	others
Cn1cc(C(=O)N2CCCCC2)c2ccccc21	-	-	-	-	-	.	.	.	.	.	.
CCCCn1c(C)c(C(=O)OCC)c2c(CN3CCCC3)c(O)ccc21	-	-	-	-5.4	-	-	-	-	58%	48%	-
Cc1ccc2cc(CNCCc3ccccc3C)c(=O)[nH]c2c1	-	-	-	-5.1	-	-	-	-	78%	46%	-
C[N+]12CCC(CC1)C(OC(=O)C(O)(c1ccccc1)c1ccccc1)C2 (centres undefined)	-	-	-	-8.8	-	.	.	.	.	81%	-	TRPC4 spec 2=-;TRPC4 spec=-;HEK293 MPD ctr 2-1=8.0%;HEK293 MPD ctr-1=-
Cc1[nH]c2ccccc2c1CCN	-	-	-	-	-	.	.	.	.	.	.
CCOC(=O)c1c(C)n(Cc2ccc(F)cc2)c2ccc(O)cc12	-	-	-	-	-	.	.	.	.	.	.
CC1CN=C(NCc2ccc(F)cc2)S1 (centres undefined)	-	-	-	-	-	.	.	.	.	.	.
CS(=O)(=O)NNP(=O)(NNS(C)(=O)=O)NC(=O)c1ccccc1	-	-	-	-	-	.	.	.	.	.	.
CCC(CO)(C(=O)OC1C[N+]2(C)CCC1CC2)c1ccccc1 (centres undefined)	-	-	-	-11	-	.	.	.	.	97%	-	TRPC4 spec 2=-;TRPC4 spec=-;HEK293 MPD ctr 2-1=-30%;HEK293 MPD ctr-1=-
O=[N+]([O-])c1ccc(N2CCCC2)cc1N/N=C1\CN2CCC1CC2	-	-	-	-5.2	-	-248%	74%	-41%	86%	88%	-
Cc1cccc(CNCCc2c[nH]c3ccccc23)c1	-	-	-	-	-	.	.	.	.	.	.
CC1(C(=O)O)CCCC2(C)c3cc(O)ccc3CCC12 (centres undefined)	-	-	-	-	-	.	.	.	.	.	.
CCCCCSc1cc(O)c(C(CNC)C(C)C)cc1OC (centres undefined)	-	-	-	-	-	.	.	.	.	.	.
CCOC(=O)C1CCN(C(C)C(=O)c2c[nH]c3ccccc23)CC1 (centres undefined)	-	-	-	-	-	.	.	.	.	.	.
CN1CCN(Cc2ccc3ccccc3c2)CC1	-	-	-	-	-	.	.	.	.	.	.
Cc1[nH]n(-c2ccccc2)c(=O)c1C(c1ccc([N+](=O)[O-])cc1)c1c(C)[nH]n(-c2ccccc2)c1=O	-	-	-	-5.9	-	-	-	-	38%	42%	-
C[n+]1c(-c2ccccc2)c2cc(N)ccc2c2ccc(N)cc21	-	-	-	-6.7	-	-208%	80%	-73%	68%	56%	-
CN1CCN(CCC(C#N)(c2ccccc2)c2ccccc2)CC1	-	-	-	-7.2	-	.	.	.	.	-	.	TRPC4 spec 2=-;TRPC4 spec=2.6%;HEK293 MPD ctr 2-1=15%;HEK293 MPD ctr-1=7.2%
OC(c1ccc(F)cc1)C(c1ccccc1)N1CCOCC1 (centres undefined)	-	-	-	-	-	.	.	.	.	.	.
Cc1cccc(CCNCc2cc3cc(C)cc(C)c3[nH]c2=O)c1	-	-	-	-5.9	-	-	65%	-18%	94%	82%	-
C[N+]12CCC(CC1)C(C(O)(c1cccc(Cl)c1)c1cccc(Cl)c1)C2 (centres undefined)	-	-	-	-	-	.	.	.	.	.	.
CCCCCSc1cc(OC)c(CCN(C)C)cc1OC	-	-	-	-5.3	-	-	-	-	52%	50%	-
C=CCN1CCC2(C)c3cc(O)ccc3CC1C2C (centres undefined)	-	-	-	-	-	.	.	.	.	.	.
Cc1ccc(OP(=O)(O)Oc2ccc(C)cc2)cc1	-	-	-	-6.5	-	-	-	-	-	-	.
O=c1[nH]c(=O)n(-c2ccc(F)cc2)c(O)c1C=Nc1ccccc1N1CCCC1	-	-	-	-	-	.	.	.	.	.	.
SMILES	TRPC4 inh	TRPC4 PAM	TRPC6 act	TRPC6 inhibitor	TRPC4 act	HEK293 MPD ctr-2	HEK293 MPD ctr 2-2	TRPC4/MOR mod	TRPC4/MOR inh 2	TRPC6 block conf	TRPC6 act confirm	others
CCCCn1c(C)c(C(=O)OCC)c2c(CN3CCOCC3)c(O)ccc21	-	-	-	-5.3	-	-88%	-	-12%	66%	62%	-
Cc1[nH]c2ccccc2c1CCCNC1CCCCC1	-	-	-	-5.7	-	-	-	-	44%	-	-
C#C[C@]1(O)CCC2C3CCC4=C/C(=N/OCC(=O)NC(C)C(=O)NC(CCSC)C(=O)O)CC[C@]4(C)C3CC[C@@]21C (some centres undefined)	-	-	-	-	-	.	.	.	.	.	.
CCNc1cc(N2CCNCC2)ccc1[N+](=O)[O-]	-	35	-	-5.7	-	-214%	-	-34%	38%	-	-
CN(C)c1cc(N)c2c(n1)CCC2 (tested in a mixture with another compound)	-	-	-	-6.4	-	-271%	-	-40%	40%	-	-
Cc1ccccc1CCNCc1ccc(Br)cc1	-	-	-	-	-	.	.	.	.	.	.
Cc1cccc(CCNCc2cc3cccc(C)c3[nH]c2=O)c1	-	-	-	-10	-	.	.	.	.	102%	-	TRPC4 spec 2=15%;TRPC4 spec=-13%;HEK293 MPD ctr 2-1=25%;HEK293 MPD ctr-1=-
CCOc1ccccc1CNCCc1ccc2c(c1)OCO2	-	-	-	-	-	.	.	.	.	.	.
CNc1cc(N2CCN(C)CC2)ccc1[N+](=O)[O-]	-	-	-	-	-	.	.	.	.	.	.
CN1CCC(N(C)c2nc(-c3ccc([N+](=O)[O-])cc3)nc3ccccc23)CC1	-	-	-	-11	-	-296%	69%	-56%	57%	68%	-
